Data reported in ChEMBL document CHEMBL4346701, “Synthesis and biological evaluation of tryptophan-derived rhodanine derivatives as PTP1B inhibitors and anti-bacterial agents” (Eur J Med Chem, 2019).
≈ marks a conversion by molar mass, not a printed value.

Key:
[1] = test system: Escherichia coli; assay: Antibacterial activity against Escherichia coli 1924 assessed as reduction in bacterial cell growth incubated for 24 hrs by ELISA; assay type: functional; conditions: Escherichia coli, 1924, 24 h
Method in brief: (§1)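 MIC determined by serial dilution in 96-well microtiter plates. Strains used were E. coli 1924 and P. aeruginosa 2742 (Gram-negative), S. mutans 3289 (Gram-positive) and the fungus C. albicans 7535. Gatifloxacin, moxifloxacin, norfloxacin and oxacillin served as antibacterial reference agents, and fluconazole as the antifungal reference.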

[2] = test system: Staphylococcus aureus; assay: Antibacterial activity against Staphylococcus aureus RN4220 assessed as reduction in bacterial cell growth incubated for 24 hrs by ELISA; assay type: functional; conditions: RN4220, 24 h
Method in brief: (§2)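 MICs determined by serial dilution in 96-well microtiter plates. The strain panel included Gram-positive S. aureus strains and multidrug-resistant clinical isolates. Gatifloxacin, moxifloxacin, norfloxacin and oxacillin served as antibacterial positive controls.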

[3] = test system: Pseudomonas aeruginosa; assay: Antibacterial activity against Pseudomonas aeruginosa 2742 assessed as reduction in bacterial cell growth incubated for 24 hrs by ELISA; assay type: functional; conditions: Pseudomonas aeruginosa, 2742, 24 h; method in brief: as §1
[4] = test system: Staphylococcus aureus; assay: Antibacterial activity against Quinolone-resistant Staphylococcus aureus CCARM 3519 assessed as reduction in bacterial cell growth incubated for 24 hrs by ELISA; assay type: functional; conditions: CCARM 3519, 24 h; method in brief: as §2
[5] = test system: Staphylococcus aureus; assay: Antibacterial activity against Quinolone-resistant Staphylococcus aureus CCARM 3505 assessed as reduction in bacterial cell growth incubated for 24 hrs by ELISA; assay type: functional; conditions: CCARM 3505, 24 h; method in brief: as §2
[6] = test system: Streptococcus mutans; assay: Antibacterial activity against Streptococcus mutans KCTC3289 assessed as reduction in bacterial cell growth incubated for 24 hrs by ELISA; assay type: functional; conditions: KCTC3289, 24 h; method in brief: as §1
[7] = test system: Staphylococcus aureus; assay: Antibacterial activity against Methicillin-resistant Staphylococcus aureus CCARM 3167 assessed as reduction in bacterial cell growth incubated for 24 hrs by ELISA; assay type: functional; conditions: CCARM 3167, 24 h; method in brief: as §2
[8] = target: T1, Tyrosine-protein phosphatase non-receptor type 1 (Homo sapiens, UniProt P18031); assay: Inhibition of human recombinant GST-tagged PTP1B expressed in Escherichia coli BL21 (DE3) using pNPP as substrate measured for 2 mins by colorimetric analysis
T1 sequence (P18031 whole entry): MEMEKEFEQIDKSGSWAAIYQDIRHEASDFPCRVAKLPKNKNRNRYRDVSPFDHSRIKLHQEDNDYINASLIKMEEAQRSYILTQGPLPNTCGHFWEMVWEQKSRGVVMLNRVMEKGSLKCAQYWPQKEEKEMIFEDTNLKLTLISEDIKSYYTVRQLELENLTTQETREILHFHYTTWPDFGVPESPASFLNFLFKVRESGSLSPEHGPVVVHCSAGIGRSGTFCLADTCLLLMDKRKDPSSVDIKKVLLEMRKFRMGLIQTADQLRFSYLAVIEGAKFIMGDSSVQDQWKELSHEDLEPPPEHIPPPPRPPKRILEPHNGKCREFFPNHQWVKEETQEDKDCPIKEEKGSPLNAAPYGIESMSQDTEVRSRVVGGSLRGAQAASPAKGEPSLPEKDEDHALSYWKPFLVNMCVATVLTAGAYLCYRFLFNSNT

[9] = test system: Staphylococcus aureus; assay: Antibacterial activity against Methicillin-resistant Staphylococcus aureus CCARM 3506 assessed as reduction in bacterial cell growth incubated for 24 hrs by ELISA; assay type: functional; conditions: CCARM 3506, 24 h; method in brief: as §2
[10] = test system: Candida albicans; assay: Antifungal activity against Candida albicans 7535 assessed as reduction in bacterial cell growth incubated for 24 hrs by ELISA; assay type: functional; conditions: Candida albicans, 7535, 24 h; method in brief: as §1
[11] = test system: Staphylococcus aureus; assay: Antibacterial activity against Staphylococcus aureus KCTC503 assessed as reduction in bacterial cell growth incubated for 24 hrs by ELISA; assay type: functional; conditions: KCTC503, 24 h; method in brief: as §2
[12] = test system: Staphylococcus aureus; assay: Antibacterial activity against Staphylococcus aureus KCTC209 assessed as reduction in bacterial cell growth incubated for 24 hrs by ELISA; assay type: functional; conditions: KCTC209, 24 h; method in brief: as §2

## O=C(O)C(Cc1c[nH]c2ccccc12)N1C(=O)/C(=C/c2ccc3cc(OCc4ccccc4)ccc3c2)SC1=S (stereo unspecified)
[1]
  MIC: 8 µg/mL (≈ 14.2 µM)
[2]
  MIC: 8 µg/mL (≈ 14.2 µM)
[3]
  MIC: > 64 µg/mL
[4]
  MIC: 8 µg/mL (≈ 14.2 µM)
[5]
  MIC: 4 µg/mL (≈ 7.08 µM)
[6]
  MIC: 8 µg/mL (≈ 14.2 µM)
[7]
  MIC: 8 µg/mL (≈ 14.2 µM)
[8]
  IC50: 820 nM
[9]
  MIC: 8 µg/mL (≈ 14.2 µM)
[10]
  MIC: > 64 µg/mL

## COc1cc(/C=C2\SC(=S)N(C(Cc3c[nH]c4ccccc34)C(=O)O)C2=O)ccc1OCc1ccc(Cl)cc1 (stereo unspecified)
[1]
  MIC: 4 µg/mL (≈ 6.91 µM)
[2]
  MIC: 2 µg/mL (≈ 3.45 µM)
[3]
  MIC: > 64 µg/mL
[4]
  MIC: 4 µg/mL (≈ 6.91 µM)
[5]
  MIC: 4 µg/mL (≈ 6.91 µM)
[11]
  MIC: 4 µg/mL (≈ 6.91 µM)
[6]
  MIC: 4 µg/mL (≈ 6.91 µM)
[12]
  MIC: 4 µg/mL (≈ 6.91 µM)
[7]
  MIC: 4 µg/mL (≈ 6.91 µM)
[8]
  IC50: 4360 nM
[9]
  MIC: 4 µg/mL (≈ 6.91 µM)
[10]
  MIC: > 64 µg/mL

## O=C(O)C(Cc1c[nH]c2ccccc12)N1C(=O)/C(=C/c2ccc(OCc3ccccc3)cc2)SC1=S (stereo unspecified)
[1]
  MIC: 8 µg/mL (≈ 15.5 µM)
[2]
  MIC: 4 µg/mL (≈ 7.77 µM)
[3]
  MIC: > 64 µg/mL
[4]
  MIC: 8 µg/mL (≈ 15.5 µM)
[5]
  MIC: 8 µg/mL (≈ 15.5 µM)
[11]
  MIC: 8 µg/mL (≈ 15.5 µM)
[6]
  MIC: 4 µg/mL (≈ 7.77 µM)
[12]
  MIC: 8 µg/mL (≈ 15.5 µM)
[7]
  MIC: 8 µg/mL (≈ 15.5 µM)
[8]
  IC50: 5520 nM
[9]
  MIC: 8 µg/mL (≈ 15.5 µM)
[10]
  MIC: > 64 µg/mL

## COc1ccc(COc2ccc3cc(/C=C4\SC(=S)N(C(Cc5c[nH]c6ccccc56)C(=O)O)C4=O)ccc3c2)cc1 (stereo unspecified)
[1]
  MIC: 16 µg/mL (≈ 26.9 µM)
[2]
  MIC: 8 µg/mL (≈ 13.5 µM)
[3]
  MIC: > 64 µg/mL
[4]
  MIC: 8 µg/mL (≈ 13.5 µM)
[5]
  MIC: 8 µg/mL (≈ 13.5 µM)
[6]
  MIC: 8 µg/mL (≈ 13.5 µM)
[7]
  MIC: 8 µg/mL (≈ 13.5 µM)
[8]
  IC50: 1450 nM
[9]
  MIC: 8 µg/mL (≈ 13.5 µM)
[10]
  MIC: > 64 µg/mL

## COc1ccccc1COc1ccc2cc(/C=C3\SC(=S)N(C(Cc4c[nH]c5ccccc45)C(=O)O)C3=O)ccc2c1 (stereo unspecified)
[1]
  MIC: 16 µg/mL (≈ 26.9 µM)
[2]
  MIC: 8 µg/mL (≈ 13.5 µM)
[3]
  MIC: > 64 µg/mL
[4]
  MIC: 8 µg/mL (≈ 13.5 µM)
[5]
  MIC: 8 µg/mL (≈ 13.5 µM)
[6]
  MIC: 8 µg/mL (≈ 13.5 µM)
[7]
  MIC: 8 µg/mL (≈ 13.5 µM)
[8]
  IC50: 1530 nM
[9]
  MIC: 8 µg/mL (≈ 13.5 µM)
[10]
  MIC: > 64 µg/mL

## O=C(O)C(Cc1c[nH]c2ccccc12)N1C(=O)/C(=C/c2ccc3cc(OCc4cccc(Cl)c4)ccc3c2)SC1=S (stereo unspecified)
[1]
  MIC: 2 µg/mL (≈ 3.34 µM)
[2]
  MIC: 4 µg/mL (≈ 6.68 µM)
[3]
  MIC: > 64 µg/mL
[4]
  MIC: 8 µg/mL (≈ 13.4 µM)
[5]
  MIC: 8 µg/mL (≈ 13.4 µM)
[6]
  MIC: 2 µg/mL (≈ 3.34 µM)
[7]
  MIC: 2 µg/mL (≈ 3.34 µM)
[8]
  IC50: 720 nM
[9]
  MIC: 4 µg/mL (≈ 6.68 µM)
[10]
  MIC: > 64 µg/mL

## COc1cccc(COc2ccc3cc(/C=C4\SC(=S)N(C(Cc5c[nH]c6ccccc56)C(=O)O)C4=O)ccc3c2)c1 (stereo unspecified)
[1]
  MIC: 16 µg/mL (≈ 26.9 µM)
[2]
  MIC: 8 µg/mL (≈ 13.5 µM)
[3]
  MIC: > 64 µg/mL
[4]
  MIC: 16 µg/mL (≈ 26.9 µM)
[5]
  MIC: 8 µg/mL (≈ 13.5 µM)
[6]
  MIC: 8 µg/mL (≈ 13.5 µM)
[7]
  MIC: 8 µg/mL (≈ 13.5 µM)
[8]
  IC50: 1670 nM
[9]
  MIC: 16 µg/mL (≈ 26.9 µM)
[10]
  MIC: > 64 µg/mL

## COc1cc(/C=C2\SC(=S)N(C(Cc3c[nH]c4ccccc34)C(=O)O)C2=O)ccc1OCc1ccccc1 (stereo unspecified)
[1]
  MIC: 16 µg/mL (≈ 29.4 µM)
[2]
  MIC: 8 µg/mL (≈ 14.7 µM)
[3]
  MIC: > 64 µg/mL
[4]
  MIC: 16 µg/mL (≈ 29.4 µM)
[5]
  MIC: 8 µg/mL (≈ 14.7 µM)
[11]
  MIC: 8 µg/mL (≈ 14.7 µM)
[6]
  MIC: 8 µg/mL (≈ 14.7 µM)
[12]
  MIC: 8 µg/mL (≈ 14.7 µM)
[7]
  MIC: 8 µg/mL (≈ 14.7 µM)
[8]
  IC50: 5770 nM
[9]
  MIC: 8 µg/mL (≈ 14.7 µM)
[10]
  MIC: > 64 µg/mL

## COc1cc(/C=C2\SC(=S)N(C(Cc3c[nH]c4ccccc34)C(=O)O)C2=O)ccc1OCc1ccc(C)cc1 (stereo unspecified)
[1]
  MIC: 2 µg/mL (≈ 3.58 µM)
[2]
  MIC: 2 µg/mL (≈ 3.58 µM)
[3]
  MIC: > 64 µg/mL
[4]
  MIC: 8 µg/mL (≈ 14.3 µM)
[5]
  MIC: 2 µg/mL (≈ 3.58 µM)
[11]
  MIC: 4 µg/mL (≈ 7.16 µM)
[6]
  MIC: 2 µg/mL (≈ 3.58 µM)
[12]
  MIC: 2 µg/mL (≈ 3.58 µM)
[7]
  MIC: 4 µg/mL (≈ 7.16 µM)
[8]
  IC50: 3600 nM
[9]
  MIC: 2 µg/mL (≈ 3.58 µM)
[10]
  MIC: > 64 µg/mL

## COc1c(N2CCNC(C)C2)c(F)cc2c(=O)c(C(=O)O)cn(C3CC3)c12 (stereo unspecified) [GATIFLOXACIN]
[1]
  MIC: 2 µg/mL (≈ 5.33 µM)
[2]
  MIC: 0.25 µg/mL (≈ 0.666 µM)
[3]
  MIC: 1 µg/mL (≈ 2.66 µM)
[4]
  MIC: 4 µg/mL (≈ 10.7 µM)
[5]
  MIC: 8 µg/mL (≈ 21.3 µM)
[11]
  MIC: 4 µg/mL (≈ 10.7 µM)
[6]
  MIC: 0.25 µg/mL (≈ 0.666 µM)
[12]
  MIC: 2 µg/mL (≈ 5.33 µM)
[7]
  MIC: 2 µg/mL (≈ 5.33 µM)
[9]
  MIC: 2 µg/mL (≈ 5.33 µM)

## O=C(O)C(Cc1c[nH]c2ccccc12)N1C(=O)/C(=C/c2ccc(OCc3ccc(Cl)cc3)cc2)SC1=S (stereo unspecified)
[1]
  MIC: 4 µg/mL (≈ 7.29 µM)
[2]
  MIC: 2 µg/mL (≈ 3.64 µM)
[3]
  MIC: > 64 µg/mL
[4]
  MIC: 4 µg/mL (≈ 7.29 µM)
[5]
  MIC: 4 µg/mL (≈ 7.29 µM)
[11]
  MIC: 4 µg/mL (≈ 7.29 µM)
[6]
  MIC: 2 µg/mL (≈ 3.64 µM)
[12]
  MIC: 4 µg/mL (≈ 7.29 µM)
[7]
  MIC: 4 µg/mL (≈ 7.29 µM)
[8]
  IC50: 2440 nM
[9]
  MIC: 4 µg/mL (≈ 7.29 µM)
[10]
  MIC: > 64 µg/mL

## OC(Cn1cncn1)(Cn1cncn1)c1ccc(F)cc1F [FLUCONAZOLE]
[10]
  MIC: 1 µg/mL (≈ 3.27 µM)
